Experimental data: ChEMBL document CHEMBL1127299, “Inhibition of peptidylglycine alpha-amidating monooxygenase by N-substituted homocysteine analogs” (J Med Chem, 1994)
Non-standard residues stand in square brackets, D forms with d. Residues, ends and D or L forms follow the SMILES beside them. ξ: configuration not given here. *: point of attachment. Hydrocinnamoyl = O=C(CCc1ccccc1)*; hCys = N[C@@H](CCS)C(=O)O; Nle = CCCC[C@H](N)C(=O)O; Cbz = O=C(OCc1ccccc1)*; Boc = CC(C)(C)OC(=O)*; ξhCys = NC(CCS)C(=O)O; OBn = c1ccc(CO*)cc1

Experiments:
[1] = target: T1, Peptidylglycine alpha-amidating monooxygenase (Rattus norvegicus, UniProt P14925); test: Inhibitory activity against peptidylglycine alpha-amidating monooxygenase (PAM) was determined; type: functional
T1 sequence (P14925 whole entry): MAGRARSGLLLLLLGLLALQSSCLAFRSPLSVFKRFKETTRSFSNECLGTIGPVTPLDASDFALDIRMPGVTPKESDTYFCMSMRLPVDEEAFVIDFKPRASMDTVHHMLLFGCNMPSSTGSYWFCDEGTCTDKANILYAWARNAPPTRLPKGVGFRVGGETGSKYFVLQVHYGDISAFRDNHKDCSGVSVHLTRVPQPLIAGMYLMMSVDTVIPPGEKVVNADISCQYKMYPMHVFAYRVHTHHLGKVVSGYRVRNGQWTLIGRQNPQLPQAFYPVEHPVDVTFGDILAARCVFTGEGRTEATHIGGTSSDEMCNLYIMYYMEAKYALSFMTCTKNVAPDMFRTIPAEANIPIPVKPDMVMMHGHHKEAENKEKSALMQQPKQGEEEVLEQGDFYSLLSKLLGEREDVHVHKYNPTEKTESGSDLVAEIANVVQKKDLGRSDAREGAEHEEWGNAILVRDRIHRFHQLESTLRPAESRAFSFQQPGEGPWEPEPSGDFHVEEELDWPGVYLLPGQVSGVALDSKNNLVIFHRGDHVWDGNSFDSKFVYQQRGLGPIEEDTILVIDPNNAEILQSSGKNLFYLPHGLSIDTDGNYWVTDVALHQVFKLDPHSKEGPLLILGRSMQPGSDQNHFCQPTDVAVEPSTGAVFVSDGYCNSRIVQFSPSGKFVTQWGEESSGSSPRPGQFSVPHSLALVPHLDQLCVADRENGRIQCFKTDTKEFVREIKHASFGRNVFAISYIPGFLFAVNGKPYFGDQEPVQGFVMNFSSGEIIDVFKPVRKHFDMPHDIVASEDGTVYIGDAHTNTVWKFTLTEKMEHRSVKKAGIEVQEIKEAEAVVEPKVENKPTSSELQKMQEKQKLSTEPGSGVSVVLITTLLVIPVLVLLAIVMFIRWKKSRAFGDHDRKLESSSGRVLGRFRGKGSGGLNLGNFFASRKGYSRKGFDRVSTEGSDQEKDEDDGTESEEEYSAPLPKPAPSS
How it was run: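 Partially purified PAM (DEAE cartridge, then Sephacryl 300 SF), 13.5 μU, preincubated with inhibitor 20 min at room temperature in 150 mM TES pH 7.0 with 0.001% Triton-100. Started with N-dansyl-D-Tyr-Phe-Gly (2.0 μM) plus ascorbate (3 mM), quenched with EDTA. Seven or more concentrations in duplicate, three runs; IC50 by least squares on log dose–response.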

[2] = target: T2, Peptidylglycine alpha-amidating monooxygenase (Rattus norvegicus) (UniProt P14925); test: (§1) Inhibition of PAM on Substance P biosynthesis in the dorsal root ganglion (DRG) cell culture assay; type: functional, tissue-based; set-up: concentration or dose not given beside the values; conditions: concentration not given here
T2 sequence (whole entry): T1 sequence (P14925 whole entry)
How it was run: (§2)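 Rat primary dorsal root ganglion neurons cultured without ascorbate for six days. On day 6 inhibitor added (10 μM), then ascorbate 500 μM 12 h later, incubated overnight. SP measured by RIA with an antibody selective for SP over SP-Gly. SP-Gly found by treating a duplicate sample with 3.5 μg PAM and taking the difference in SP; percent inhibition.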

[3] = target: T2, Peptidylglycine alpha-amidating monooxygenase (Rattus norvegicus); test: as §1; type: functional, tissue-based; conditions: concentration not given here; how it was run: as §2

Compound	IC50 [1] [nM]	inhibition [2] [%]	inhibition [3] [%]
N[C@H](Cc1ccc(O)cc1)C(=O)N[C@@H](Cc1ccccc1)C(=O)NCC(=O)O	> 10000		
O=C(O)CC[C@H](NC(=O)[C@H](Cc1ccccc1)NC(=O)CCc1ccccc1)C(=O)O (Hydrocinnamoyl-Phe-Glu-OH)	> 10000		
O=C(CCc1ccccc1)N[C@@H](Cc1ccccc1)C(=O)NC(CCS)C(=O)OCc1ccccc1 (stereo partly specified) (Hydrocinnamoyl-Phe-[ξhCys]-OBn)	> 10000		
O=C(O)C[C@H](NC(=O)[C@H](Cc1ccccc1)NC(=O)CCc1ccccc1)C(=O)O (Hydrocinnamoyl-Phe-Asp-OH)	> 10000		
O=C(CCc1ccccc1)N[C@@H](Cc1ccccc1)C(=O)NC1CCSC1=O (stereo partly specified)	> 10000	37	
CC(C)(C)OC(=O)N[C@H](Cc1ccc(O)cc1)C(=O)N[C@@H](Cc1ccccc1)C(=O)N[C@@H](CS)C(=O)O	340		
CC(C)(C)OC(=O)N[C@H](Cc1ccc(O)cc1)C(=O)N[C@@H](Cc1ccccc1)C(=O)NCC(=O)O	4000		
NC(=O)C[C@H](NC(=O)[C@H](Cc1ccccc1)NC(=O)CCc1ccccc1)C(=O)O (Hydrocinnamoyl-Phe-Asn-OH)	> 10000		
CN(C)c1cccc2c(S(=O)(=O)N[C@H](Cc3ccc(O)cc3)C(=O)N[C@@H](Cc3ccccc3)C(=O)NCC(=O)O)cccc12	4200		
CC(C)(C)OC(=O)N[C@H](Cc1ccc(O)cc1)C(=O)N[C@@H](Cc1ccccc1)C(=O)N[C@@H](CO)C(=O)O	> 10000		
O=C(CCc1ccccc1)N[C@@H](Cc1ccccc1)C(=O)N[C@H](CCS)C(=O)O	610		
O=C(CCc1ccccc1)N[C@@H](Cc1ccccc1)C(=O)NCCCS	1600		
C[C@H](NC(=O)[C@H](Cc1ccccc1)NC(=O)[C@@H](Cc1ccc(O)cc1)NC(=O)OC(C)(C)C)C(=O)O	> 10000		
O=C(CCc1ccccc1)NC(CCS)C(=O)O (stereo unspecified)	7500		
O=C(O)CNC(=O)[C@H](Cc1ccccc1)NC(=O)[C@@H](Cc1ccc(O)cc1)NC(=O)OCc1ccccc1	3500		

Now those with a lower IC50 [1], led by results:

IC50 [1] [nM]	inhibition [2] [%]	inhibition [3] [%]	Compound
330			O=C(CCc1ccccc1)N[C@@H](Cc1ccccc1)C(=O)N[C@@H](CS)C(=O)O (Hydrocinnamoyl-Phe-Cys-OH)
300			CC(C)C[C@H](NC(=O)CCc1ccccc1)C(=O)NC(CCS)C(=O)O (stereo partly specified) (Hydrocinnamoyl-Leu-[ξhCys]-OH)
160			CC(C)[C@H](NC(=O)CCc1ccccc1)C(=O)NC(CCS)C(=O)O (stereo partly specified) (Hydrocinnamoyl-Val-[ξhCys]-OH)
55	37		O=C(CCc1ccc(Cl)c(Cl)c1)N[C@@H](Cc1ccccc1)C(=O)NC(CCS)C(=O)O (stereo partly specified)
53			CC(C)(C)OC(=O)N[C@@H](Cc1ccccc1)C(=O)N[C@@H](CCS)C(=O)O (Boc-Phe-[hCys]-OH)
39	34		CC(C)(C)OC(=O)N[C@H](Cc1ccccc1)C(=O)N[C@@H](Cc1ccccc1)C(=O)N[C@@H](CCS)C(=O)O
29	10		CCC(C)CC(=O)N[C@@H](Cc1ccccc1)C(=O)N[C@@H](CCS)C(=O)O (stereo partly specified)
23		7	CCCC[C@H](NC(=O)CCc1ccccc1)C(=O)NC(CCS)C(=O)O (stereo partly specified) (Hydrocinnamoyl-[Nle]-[ξhCys]-OH)
18	40		O=C(N[C@@H](Cc1ccccc1)C(=O)N[C@@H](CCS)C(=O)O)OCc1ccccc1 (Cbz-Phe-[hCys]-OH)
18			CSCC[C@H](NC(=O)CCc1ccccc1)C(=O)NC(CCS)C(=O)O (stereo partly specified)
15	28		O=C(CCc1ccccc1)N[C@@H](Cc1ccccc1)C(=O)NC(CCS)C(=O)O (stereo partly specified)
14	22		O=C(COc1ccccc1)N[C@@H](Cc1ccccc1)C(=O)NC(CCS)C(=O)O (stereo partly specified)
10	67		O=C(N[C@@H](Cc1ccccc1)C(=O)NC(CCS)C(=O)O)c1ccc2ccccc2c1 (stereo partly specified)
10	25		O=C(CCc1ccccc1)N[C@@H](Cc1ccccc1)C(=O)N[C@@H](CCS)C(=O)O
8	42		O=C(N[C@@H](Cc1ccccc1)C(=O)NC(CCS)C(=O)O)c1cc2ccccc2[nH]1 (stereo partly specified)
